In paper PMC10798293 (Journal of Enzyme Inhibition and Medicinal Chemistry, 2024):
Entries after “also recorded” stand apart in the source; their conditions may differ. Each block holds one compound with its values, some of them ahead of it.

How the values were obtained:
[1] = target: T1, SaSDH (Staphylococcus aureus shikimate dehydrogenase) (Staphylococcus aureus, UniProt Q5HFG5); assay: SaSDH enzyme inhibition; assay type: biochemical; details: for IC50: 1 mM SHK, 1.54 ng SaSDH, pH 9.0, 37 °C, 30 min; for Mode of inhibition: with respect to SHK
T1 sequence (Q5HFG5 1-268): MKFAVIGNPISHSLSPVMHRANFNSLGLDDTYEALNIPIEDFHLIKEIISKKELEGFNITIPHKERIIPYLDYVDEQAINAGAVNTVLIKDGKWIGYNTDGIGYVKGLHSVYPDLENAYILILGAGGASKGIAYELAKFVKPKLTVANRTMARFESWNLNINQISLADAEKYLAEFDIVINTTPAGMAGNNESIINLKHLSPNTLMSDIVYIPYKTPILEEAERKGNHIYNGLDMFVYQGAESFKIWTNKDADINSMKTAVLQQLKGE

S. aureus [2] = assay: S. aureus susceptibility, micro-broth two-fold serial dilution; assay type: cell-based, Staphylococcus aureus
S. aureus [3] = assay: Growth / time-kill curves; assay type: cell-based, Staphylococcus aureus; details: inhibitor at MIC: 50 μg/mL (-)-gallocatechin gallate, 250 μg/mL rhodiosin
S. aureus [4] = assay: Cell membrane integrity, Calcein AM/PI staining; assay type: cell-based, Staphylococcus aureus; details: MIC, 37 °C, 3 h
SaSDH [5] = target: T2, SaSDH (Staphylococcus aureus, UniProt Q5HFG5); assay: Isothermal titration calorimetry; assay type: binding; details: ITC, 100 mM Tris-HCl pH 9.0, 25 °C
T2 sequence (Q5HFG5 1-268): T1 sequence (Q5HFG5 1-268)

S. aureus [6] = assay: Scanning electron microscopy of bacterial morphology; assay type: cell-based, Staphylococcus aureus; details: MIC and 1/2 MIC, 1.5 h
SaSDH [7] = target: T2, SaSDH; assay: SaSDH enzyme activity and kinetic parameters for substrates; assay type: biochemical; details: substrate varied, co-substrate at saturation, pH 9.0, 37 °C
Summary of the method: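 His-tagged SaSDH (pET-28a(+), E. coli BL21(DE3)pLysS, IPTG induction, Ni-NTA purified). Reverse reaction: NADP+-dependent SHK oxidation, 1.54 ng enzyme, 100 mM Tris-HCl pH 9.0, 37 °C, enzyme-started; A340 every minute for 60 min.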

Compound: NC(=O)c1ccc[n+]([C@@H]2O[C@H](COP(=O)([O-])OP(=O)(O)OC[C@H]3O[C@@H](n4cnc5c(N)ncnc54)[C@H](OP(=O)(O)O)[C@@H]3O)[C@@H](O)[C@H]2O)c1 [NADP^+]
Km (SaSDH [7]): 98.2 µM
Vmax (SaSDH [7]): 3.785 mM/min/µg

Compound: C[C@@H]1O[C@@H](OC[C@H]2O[C@@H](Oc3c(-c4ccc(OCCO)c(OCCO)c4)oc4cc(OCCO)cc(O)c4c3=O)[C@H](O)[C@@H](O)[C@@H]2O)[C@H](O)[C@H](O)[C@H]1O [Troxerutin, reference compound]
IC50 ([1]; IC50, 1 mM NADP): < 100 µM

Compound: Rhodiosin
Antibacterial activity (in words) (S. aureus [2]): antibacterial activities
Effect on S. aureus growth (time-kill curves) (S. aureus [3]): completely inhibited S.aureus growth
Mode of inhibition ([1]; Lineweaver-Burke plots): competitive inhibition
Mode of inhibition ([1]; Lineweaver-Burke plots, listed as rhodiosin): competitive inhibitor
Cell membrane integrity (PI-labeled bacteria) (S. aureus [4]): cell membrane destruction
Bacterial morphology by SEM (S. aureus [6]): cell disintegration, cell surface fracturing and wrinkling

Compound: CC=C1[C@H](O[C@@H]2O[C@H](CO)[C@@H](O)[C@H](O)[C@H]2O)OC=C(C(=O)OC)[C@H]1CC(=O)OC[C@H]1O[C@@H](OCCc2ccc(O)cc2)[C@H](O)[C@@H](O)[C@@H]1O (stereo in doubt) [Specneuzhenide]
IC50 ([1]; 1 mM NADP): < 100 µM

Continued, in another order:

IC50 ([1]; 1 mM NADP): < 100 µM
Compound: COc1ccc([C@@H]2CC(=O)c3c(O)cc(O[C@@H]4O[C@H](CO[C@@H]5O[C@@H](C)[C@H](O)[C@@H](O)[C@H]5O)[C@@H](O)[C@H](O)[C@H]4O)cc3O2)cc1O [Hesperidin]

IC50 ([1]; 1 mM NADP): < 100 µM
Ki ([1]; Lineweaver-Burke plots, SHK varied 0.25-4 mM): 2470 nM
Kd (SaSDH [5]): 44.6 µM
Compound: O=C(O[C@@H]1Cc2c(O)cc(O)cc2O[C@H]1c1cc(O)c(O)c(O)c1)c1cc(O)c(O)c(O)c1 [(-)-Gallocatechin gallate]
Antibacterial activity (in words) (S. aureus [2]): antibacterial activities
Effect on S. aureus growth (time-kill curves) (S. aureus [3]): slow bacterial growth
Mode of inhibition ([1]; Lineweaver-Burke plots): uncompetitive inhibition; also recorded: uncompetitive inhibitor
Cell membrane integrity (PI-labeled bacteria) (S. aureus [4]): cell membrane destruction
Bacterial morphology by SEM (S. aureus [6]): cell disintegration, cell surface fracturing and wrinkling

IC50 ([1]; IC50, 1 mM NADP): < 100 µM
Compound: O=C(OC[C@H]1O[C@@H](OC(=O)c2cc(O)c(O)c(O)c2)[C@H](OC(=O)c2cc(O)c(O)c(O)c2)[C@@H](OC(=O)c2cc(O)c(O)c(O)c2)[C@@H]1OC(=O)c1cc(O)c(O)c(O)c1)c1cc(O)c(O)c(O)c1 [Pentagalloylglucose]
Antibacterial activity (in words) (S. aureus [2]): antibacterial activities

Km (SaSDH [7]): 46.1 µM
Vmax (SaSDH [7]): 3.362 mM/min/µg
Compound: O=C(O)C1=C[C@@H](O)[C@@H](O)[C@H](O)C1 [SHK, shikimate]
